Tests used:
[1] = biological target: T1, 17-beta-hydroxysteroid dehydrogenase type 2 (Homo sapiens) (UniProt P37059); assay: Inhibition of human placental microsomal 17beta-HSD2 at 1 uM by HPLC analysis
T1 sequence (whole entry): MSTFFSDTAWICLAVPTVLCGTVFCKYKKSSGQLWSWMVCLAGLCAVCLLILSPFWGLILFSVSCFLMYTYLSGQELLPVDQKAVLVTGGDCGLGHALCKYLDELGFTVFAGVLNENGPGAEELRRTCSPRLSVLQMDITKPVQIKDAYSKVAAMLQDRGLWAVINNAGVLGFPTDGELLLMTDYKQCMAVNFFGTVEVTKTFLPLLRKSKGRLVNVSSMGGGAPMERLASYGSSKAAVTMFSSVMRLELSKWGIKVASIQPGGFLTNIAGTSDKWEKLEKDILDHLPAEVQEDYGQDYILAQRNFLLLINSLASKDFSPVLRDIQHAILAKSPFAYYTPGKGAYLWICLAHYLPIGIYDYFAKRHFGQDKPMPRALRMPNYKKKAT
In short: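 Microsomal pellet from human placenta incubated at 37 °C with NAD+ 1500 μM and inhibitor in 50 mM phosphate buffer with 20% glycerol, 1 mM EDTA; DMSO 1% final. Started with [3H]E2 + E2 (500 nM final), 20 min, stopped with HgCl2, ether-extracted, substrate/product separated by HPLC and quantified by peak integration. Mean of three determinations.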

[2] = biological target: T2, Peroxisomal multifunctional enzyme type 2 (Homo sapiens) (UniProt P51659); assay: Inhibition of human 17beta-HSD4 expressed in Escherichia coli assessed as radiolabeled E1 formation using [6,7-3H]E2 as substrate at 1 uM by scintillation counting
T2 sequence (whole entry): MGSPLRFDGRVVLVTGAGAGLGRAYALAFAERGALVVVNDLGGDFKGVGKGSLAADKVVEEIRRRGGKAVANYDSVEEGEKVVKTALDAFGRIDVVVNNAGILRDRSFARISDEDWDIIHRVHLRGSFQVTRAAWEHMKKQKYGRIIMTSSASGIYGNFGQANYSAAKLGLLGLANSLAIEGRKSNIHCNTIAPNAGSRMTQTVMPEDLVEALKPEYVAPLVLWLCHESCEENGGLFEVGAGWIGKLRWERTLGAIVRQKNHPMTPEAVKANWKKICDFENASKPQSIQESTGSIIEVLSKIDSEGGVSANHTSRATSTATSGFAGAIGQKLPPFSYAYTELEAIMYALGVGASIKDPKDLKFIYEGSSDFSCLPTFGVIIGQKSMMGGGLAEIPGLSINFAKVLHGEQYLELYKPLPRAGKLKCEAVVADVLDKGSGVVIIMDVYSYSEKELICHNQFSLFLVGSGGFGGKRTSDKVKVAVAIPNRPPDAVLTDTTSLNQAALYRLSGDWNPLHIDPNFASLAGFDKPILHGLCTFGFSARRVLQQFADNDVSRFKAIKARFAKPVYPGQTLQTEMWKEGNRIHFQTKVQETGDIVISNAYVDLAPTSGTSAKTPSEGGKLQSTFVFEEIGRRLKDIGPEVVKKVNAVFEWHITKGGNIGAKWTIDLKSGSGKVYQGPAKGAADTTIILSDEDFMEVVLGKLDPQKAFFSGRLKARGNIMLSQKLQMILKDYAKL

[3] = biological target: T3, Aldo-keto reductase family 1 member C3 (Homo sapiens) (UniProt P42330); assay: Inhibition of human 17beta-HSD5 expressed in Escherichia coli assessed as radiolabeled testosterone formation using [1,2,6,7-3H]A-dione as substrate at 1 uM by scintillation counting
T3 sequence (whole entry): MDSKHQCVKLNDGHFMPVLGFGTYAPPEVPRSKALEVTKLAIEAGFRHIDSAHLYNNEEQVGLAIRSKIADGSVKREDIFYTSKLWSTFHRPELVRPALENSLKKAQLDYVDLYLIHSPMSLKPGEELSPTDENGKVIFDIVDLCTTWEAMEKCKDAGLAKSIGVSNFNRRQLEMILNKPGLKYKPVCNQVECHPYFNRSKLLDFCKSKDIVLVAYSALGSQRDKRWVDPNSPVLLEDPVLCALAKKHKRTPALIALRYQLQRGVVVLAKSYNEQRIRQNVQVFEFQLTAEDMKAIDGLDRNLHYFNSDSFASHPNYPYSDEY

[4] = biological target: T4, 17-beta-hydroxysteroid dehydrogenase type 1 (Homo sapiens) (UniProt P14061); assay: Inhibition of human placental cytosolic 17beta-HSD1 assessed as inhibition of E2 formation using [2,4,6,7-3H]E1 as substrate at 1 uM after 10 mins by HPLC analysis
T4 sequence (whole entry): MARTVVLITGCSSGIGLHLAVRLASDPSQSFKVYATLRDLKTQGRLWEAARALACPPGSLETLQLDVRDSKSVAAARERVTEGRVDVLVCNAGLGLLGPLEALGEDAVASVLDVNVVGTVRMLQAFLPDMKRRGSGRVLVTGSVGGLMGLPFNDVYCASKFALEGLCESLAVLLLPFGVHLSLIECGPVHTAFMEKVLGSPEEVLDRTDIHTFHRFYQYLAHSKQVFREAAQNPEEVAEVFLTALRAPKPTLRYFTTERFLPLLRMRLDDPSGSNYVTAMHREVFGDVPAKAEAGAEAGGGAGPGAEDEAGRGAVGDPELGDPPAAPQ
In short: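 Cytosolic fraction from human placenta (ammonium sulfate precipitated) incubated with NADH 500 μM, test compound and [3H]E1 + E1 (500 nM final), 10 min; workup as for the type 2 assay (HgCl2 stop, ether extraction, HPLC, radiodetection). Mean of three determinations. For line 20, SF = IC50(17β-HSD1)/IC50(17β-HSD2).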

[5] = biological target: Estradiol 17-beta-dehydrogenase 2 (Rattus norvegicus) (UniProt Q62730); assay: Inhibition of rat liver microsomal 17beta-HSD2 assessed as inhibition of E1 formation using [2,4,6,7-3H]E2 as substrate at 1 uM after 20 mins by HPLC analysis
Sequence of Estradiol 17-beta-dehydrogenase 2 (Rattus norvegicus) (Q62730 whole entry, looked up): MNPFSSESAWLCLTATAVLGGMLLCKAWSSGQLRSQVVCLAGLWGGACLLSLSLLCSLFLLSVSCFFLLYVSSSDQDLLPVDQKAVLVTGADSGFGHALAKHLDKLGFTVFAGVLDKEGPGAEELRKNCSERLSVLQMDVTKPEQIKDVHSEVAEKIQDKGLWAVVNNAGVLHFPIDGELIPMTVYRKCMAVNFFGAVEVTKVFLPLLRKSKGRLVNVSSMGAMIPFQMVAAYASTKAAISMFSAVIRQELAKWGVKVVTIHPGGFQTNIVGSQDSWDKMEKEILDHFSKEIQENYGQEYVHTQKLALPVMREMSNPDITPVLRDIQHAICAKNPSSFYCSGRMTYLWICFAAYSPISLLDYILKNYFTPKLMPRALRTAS

[6] = biological target: Estradiol 17-beta-dehydrogenase 2 (Mus musculus) (UniProt P51658); assay: Inhibition of mouse liver microsomal 17beta-HSD2 assessed as inhibition of E1 formation using [2,4,6,7-3H]E2 as substrate at 1 uM after 20 mins by HPLC analysis
Sequence of Estradiol 17-beta-dehydrogenase 2 (Mus musculus) (P51658 whole entry, looked up): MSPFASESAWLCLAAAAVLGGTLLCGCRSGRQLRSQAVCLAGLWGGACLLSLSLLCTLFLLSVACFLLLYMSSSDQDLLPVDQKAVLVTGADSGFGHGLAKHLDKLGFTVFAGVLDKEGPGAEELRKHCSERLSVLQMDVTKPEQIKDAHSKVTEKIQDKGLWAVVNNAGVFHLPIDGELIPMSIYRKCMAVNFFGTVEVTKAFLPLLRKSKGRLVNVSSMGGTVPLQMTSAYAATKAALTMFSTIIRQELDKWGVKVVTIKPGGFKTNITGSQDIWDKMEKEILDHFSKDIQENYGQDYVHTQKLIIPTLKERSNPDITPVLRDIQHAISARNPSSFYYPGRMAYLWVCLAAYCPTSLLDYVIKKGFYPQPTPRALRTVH

inhibition [1]: 98%
inhibition [2]: 40%
inhibition [3]: 21%
inhibition [4]: 60%
inhibition [5]: 77%
inhibition [6]: 72%
Compound: Oc1ccc(-c2ccc3c(O)cccc3c2)cc1C(F)(F)F
